ChEMBL document CHEMBL1126072, “Hydantoin bioisosteres. In vivo active spiro hydroxy acetic acid aldose reductase inhibitors” (J Med Chem, 1992)
pIC50: −log10 of the molar value.

Assays:
[1] = target: T1, Aldo-keto reductase family 1 member B1 (Homo sapiens, UniProt P15121); test: Inhibitory activity against human placental aldose reductase
Rattus norvegicus [2] = test: Effective dose was tested against the inhibition of sorbitol accumulation in sciatic nerves from streptozotocin-diabetic rats dosed at 3*25 mg/kg over 27h.; format: functional; settings: Sciatic nerve
Rattus norvegicus [3] = test: Inhibition of sorbitol accumulation in sciatic nerves from streptozotocin-diabetic rats dosed at 3*25 mg/kg over 27h.; format: functional, Sciatic nerve
[4] = target: T1, Aldo-keto reductase family 1 member B1; test: Compound was tested in vitro for its inhibitory activity against human placental aldose reductase
Rattus norvegicus [5] = test: In vivo inhibition of sorbitol accumulation in sciatic nerves from streptozotocin-diabetic rats dosed at 1*25 mg/kg over 5 days.; format: functional, Sciatic nerve
Rattus norvegicus [6] = test: In vivo inhibition of sorbitol accumulation in sciatic nerves from streptozotocin-diabetic rats dosed at 3*25 mg/kg over 27h.; format: functional, Sciatic nerve
Rattus norvegicus [7] = test: Inhibition of sorbitol accumulation in sciatic nerves from streptozotocin-diabetic rats dosed at 3*10 mg/kg over 27h.; format: functional, Sciatic nerve
Outline: (§1)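 Male Sprague-Dawley rats (180–220 g, 42–54 days) made diabetic with streptozotocin 85 mg/kg at 0 h. Oral gavage at 4, 7 and 24 h, dose quoted per time point. Sciatic nerve sorbitol measured with sorbitol dehydrogenase/NAD in pH 9.4 glycine. Mean (±SEM) percent inhibition against untreated diabetic controls, Student's t test on absolute sorbitol.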

Rattus norvegicus [8] = test: Plasma concentration at 3h after the last dose of 25 mg/kg for 5 days.; format: functional
Rattus norvegicus [9] = test: Nerve concentration at 3h after the last dose of 25 mg/kg for 5 days.; format: functional
[10] = target: T1, Aldo-keto reductase family 1 member B1; test: ARI(aldose reductase inhibitor) enantiospecificity against human placental aldose reductase.
Rattus norvegicus [11] = test: Inhibition of sorbitol accumulation in sciatic nerves from streptozotocin-diabetic rats dosed at 3*50 mg/kg over 27h.; format: functional, Sciatic nerve; outline: as §1

Compound | pIC50 [1] | ED50 (Rattus norvegicus [2]) | Inhibition (Rattus norvegicus [3]) | other results
C[C@@H]1C[C@@](O)(CC(=O)O)c2cc(Cl)ccc2O1 | 6.09 | 14.9 mg/kg | 67% | –
C[C@@H]1C[C@@](O)(CC(=O)O)c2cc(Cl)cc(Cl)c2O1 | 6.00 | 26.6 mg/kg | 48% | –
CC(C)[C@@H]1C[C@@](O)(CC(=O)O)c2cc(F)ccc2O1 | 6.24 | – | -7% | –
C[C@@H]1C[C@@](O)(CC(=O)O)c2ccc(C(=O)O)cc2O1 | 7.15 | 26.6 mg/kg | 48% | –
C[C@@H]1C[C@@](O)(CC(=O)O)c2cccc(Cl)c2O1 | 5.24 | – | – | –
C[C@@H]1C[C@@](O)(CC(=O)O)c2c(Cl)cc(Cl)cc2O1 | 4.53 | – | – | –
CC[C@@H]1C[C@@](O)(CC(=O)O)c2cc(F)ccc2O1 | 6.21 | 50.6 mg/kg | 27% | –
O=C(O)C[C@@]1(O)c2cc(F)ccc2O[C@@H]2CCCC[C@@H]21 | 4.96 | – | – | –
C[C@@H]1C[C@@](O)(CC(=O)O)c2cc(F)c(Br)cc2O1 | 7.05 | 4.94 mg/kg | – | pIC50 [4]: 6.92; Inhibition (Rattus norvegicus [5]): 44%; Inhibition (Rattus norvegicus [6]): 73%; Inhibition (Rattus norvegicus [7]): 73%; Tissue levels (Rattus norvegicus [8]): 8.8 µg/mL; Tissue levels (Rattus norvegicus [9]): 1.31 µg/mL
C[C@@H]1C[C@@](O)(CC(=O)O)c2ccc(Cl)cc2O1 | 5.48 | – | 0% | –
C[C@@H]1C[C@@](O)(CC(=O)O)c2ccc(F)cc2O1 | 5.27 | – | – | –
C[C@@H]1[C@@H](C)Oc2ccc(F)cc2[C@]1(O)CC(=O)O | 4.53 | – | – | –
C[C@@H]1C[C@@](O)(CC(=O)O)c2cc(Cl)c(OCc3ccccc3)cc2O1 | 7.22 | 32 mg/kg | – | Inhibition (Rattus norvegicus [7]): 12%
Cc1cc2c(cc1[N+](=O)[O-])[C@](O)(CC(=O)O)C[C@@H](C)O2 | 7.05 | 35 mg/kg | 39% | –
C[C@H]1Oc2ccc(F)cc2[C@](O)(CC(=O)O)[C@H]1C | 6.04 | 47.6 mg/kg | 29% | –
Cc1cc(Cl)cc2c1O[C@H](C)C[C@@]2(O)CC(=O)O | 5.93 | 49 mg/kg | 28% | –
C[C@@H]1C[C@@](O)(CC(=O)O)c2cc(Cl)c(Cl)cc2O1 | – | – | – | pIC50 [10]: 5.25
C[C@@H]1C[C@@](O)(CC(=O)O)c2ccccc2O1 | 4.83 | – | – | Inhibition (Rattus norvegicus [11]): 9%
C[C@@H]1C[C@@](O)(CC(=O)O)c2c(ccc(Cl)c2Cl)O1 | 5.79 | 25 mg/kg | 50% | –
O=C(O)C[C@]1(O)C[C@@H](CCc2ccccc2)Oc2ccc(F)cc21 | 5.94 | – | 5% | –
CCC[C@@H]1C[C@@](O)(CC(=O)O)c2cc(F)ccc2O1 | 6.01 | 70.8 mg/kg | 16% | –
C[C@@H]1C[C@@](O)(CC(=O)O)c2cc(Cl)c3ccccc3c2O1 | 6.40 | 29.1 mg/kg | 45% | –
CC(=O)c1ccc2c(c1)[C@](O)(CC(=O)O)C[C@@H](C)O2 | 6.19 | – | 5% | –
C[C@@H]1C[C@@](O)(CC(=O)O)c2ccc(Cl)c(Cl)c2O1 | 6.11 | – | – | –
C[C@@H]1C[C@@](O)(CC(=O)O)c2cc(Br)cc(Cl)c2O1 | 5.29 | – | – | –
C[C@@H]1C[C@@](O)(CC(=O)O)c2c(Cl)ccc(Cl)c2O1 | 4.88 | – | – | –

Compound | pIC50 [1] | ED50 (Rattus norvegicus [2]) | Inhibition (Rattus norvegicus [3]) | other results
C[C@@H]1C[C@@](O)(CC(=O)O)c2c(ccc(Cl)c2[N+](=O)[O-])O1 | 4.02 | – | – | –
C[C@@H]1C[C@@](O)(CC(=O)O)c2cc([N+](=O)[O-])ccc2O1 | 7.10 | 12 mg/kg | 74% | –
CC1(C)C[C@@](O)(CC(=O)O)c2cc(Cl)c(Cl)cc2O1 | 5.73 | – | 6% | –
Cc1cc2c(cc1Cl)[C@](O)(CC(=O)O)C[C@@H](C)O2 | 6.62 | 12.7 mg/kg | 72% | –
CC1(C)C[C@@](O)(CC(=O)O)c2c(ccc(Cl)c2Cl)O1 | 4.83 | – | – | –
CC(C)(C)[C@@H]1C[C@@](O)(CC(=O)O)c2cc(F)ccc2O1 | 6.44 | 47.6 mg/kg | 29% | –
C[C@@H]1C[C@@](O)(CC(=O)O)c2c(ccc(F)c2Br)O1 | 5.35 | – | – | –
C[C@@H]1C[C@@](O)(CC(=O)O)c2cc([N+](=O)[O-])c(F)cc2O1 | 7.15 | – | – | Inhibition (Rattus norvegicus [7]): 5%
O=C(O)C[C@]1(O)C[C@@H](c2ccccc2)Oc2ccc(F)cc21 | 5.57 | – | – | Inhibition (Rattus norvegicus [11]): 3%
CCc1cc2c(cc1Cl)[C@](O)(CC(=O)O)C[C@@H](C)O2 | 7.00 | 13.6 mg/kg | – | Inhibition (Rattus norvegicus [7]): 40%
C[C@@H]1C[C@@](O)(CC(=O)O)c2cc(Cl)c(F)cc2O1 | 6.41 | 19 mg/kg | – | pIC50 [4]: 6.39; Inhibition (Rattus norvegicus [5]): -30%; Inhibition (Rattus norvegicus [6]): 29%; Inhibition (Rattus norvegicus [7]): 29%; Tissue levels (Rattus norvegicus [8]): 13.4 µg/mL; Tissue levels (Rattus norvegicus [9]): 2.35 µg/mL
C[C@@H]1C[C@@](O)(CC(=O)O)C2=C(C=CCC2(C)[N+](=O)[O-])O1 (some centres undefined) | 5.79 | – | -31% | –
Cc1ccc2c(c1)[C@](O)(CC(=O)O)C[C@@H](C)O2 | 4.95 | – | -16% | –
COc1cc2c(cc1Cl)[C@](O)(CC(=O)O)C[C@@H](C)O2 | 6.72 | 36.5 mg/kg | 53% | –
COc1ccc2c(c1)[C@](O)(CC(=O)O)C[C@@H](C)O2 | 3.55 | – | – | –
C[C@@H]1C[C@@](O)(CC(=O)O)c2cc([N+](=O)[O-])c(Cl)cc2O1 | 6.96 | 14.9 mg/kg | 67% | –
C[C@@H]1C[C@@](O)(CC(=O)O)c2cc(F)c(F)cc2O1 | 6.60 | 5.94 mg/kg | – | pIC50 [4]: 6.46; Inhibition (Rattus norvegicus [5]): -20%; Inhibition (Rattus norvegicus [6]): 67%; Inhibition (Rattus norvegicus [7]): 67%; Tissue levels (Rattus norvegicus [8]): 2.19 µg/mL; Tissue levels (Rattus norvegicus [9]): <0.1 µg/mL
C[C@@H]1COc2ccc(F)cc2[C@]1(O)CC(=O)O | 4.96 | – | – | –
C[C@@H]1C[C@@](O)(CC(=O)O)c2cc(Cl)c(Br)cc2O1 | 7.15 | 11.3 mg/kg | – | pIC50 [4]: 7.30; Inhibition (Rattus norvegicus [5]): 33%; Inhibition (Rattus norvegicus [6]): 46%; Inhibition (Rattus norvegicus [7]): 46%; Tissue levels (Rattus norvegicus [8]): 12.7 µg/mL; Tissue levels (Rattus norvegicus [9]): 3.11 µg/mL
C[C@@H]1C[C@@](O)(CC(=O)O)c2c(Cl)cccc2O1 | 4.36 | – | – | –
C[C@@H]1C[C@@](O)(CC(=O)O)c2cc(F)c(Cl)cc2O1 (stereo in doubt; 23) | 7.22 | 5.1 mg/kg | 76% | pIC50 [10]: 7.31; pIC50 [4]: 7.92; Inhibition (Rattus norvegicus [5]): 55%; Inhibition (Rattus norvegicus [6]): 72%; Tissue levels (Rattus norvegicus [8]): 14.2 µg/mL; Tissue levels (Rattus norvegicus [9]): 1.85 µg/mL
CC1(C)C[C@@](O)(CC(=O)O)c2cc([N+](=O)[O-])ccc2O1 | 6.40 | 37.2 mg/kg | 37% | –
C[C@@H]1C[C@@](O)(CC(=O)O)c2cc(S(C)(=O)=O)ccc2O1 | 5.09 | – | – | –
C1CCC(NC2CCCCC2)CC1.O=C(O)C[C@]1(O)C[C@@H](C(=O)c2ccccc2)Oc2ccc(F)cc21 | 5.86 | – | 1% | –
C[C@@H]1C[C@@](O)(CC(=O)O)c2cc(Br)ccc2O1 | 5.78 | 60.8 mg/kg | 21% | –
C[C@@H]1C[C@@](O)(CC(=O)O)c2cc(C#N)c(F)cc2O1 | 6.89 | 29.2 mg/kg | – | Inhibition (Rattus norvegicus [7]): 15%
